# Assay results published in ChEMBL document CHEMBL2384906, “Biological activity, design, synthesis and structure activity relationship of some novel derivatives of curcumin containing sulfonamides” (Eur J Med Chem, 2013).
# The source made the active and inactive calls. The rule behind the calls is not given here.
# Tests used:
# Bacillus cereus [1] = experiment: Antimicrobial activity against Bacillus cereus MTCC 7350 after 24 hrs by broth micro serial dilution method; assay type: functional; details: MTCC 7350, 24 h
# Outline: (§1)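 This was broth microdilution in autoclaved Mueller-Hinton broth. 150 µL of compound per well was serially diluted […], and 50 µL of test organism was added. Plates were incubated 24 h at 37 °C and optical density was read.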
# Curvularia lunata [2] = experiment: Antifungal activity against Curvularia lunata MTCC 581 assessed as zone of inhibition at 20 uM after 48 hrs by disc diffusion method; assay type: functional; details: MTCC 581, 48 h, read-out: IZ
# Outline: (§2)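 Spores from 4-day potato dextrose agar cultures, suspended in sterile water at 1.5 × 10⁵ CFU/mL. 0.2 mL was spread on potato dextrose agar. 5 mm filter-paper discs soaked with test compound were laid on the lawn. Incubation was 48 h at 28 °C, then the inhibition zone was measured in mm. Fluconazole was the positive control and acetone the negative control.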
# Bacillus cereus [3] = experiment: Antimicrobial activity against Bacillus cereus MTCC 7350 assessed as diameter of inhibition zone at 80 uM after 24 hrs by Kirby -Baur disc diffusion method; assay type: functional; details: MTCC 7350, 24 h, read-out: DIZ
# Outline: (§3)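 Kirby-Bauer disc diffusion was used. Acetone stocks (160 µM) were serially doubled down to 80, 40 and 20 µM. 4 µL of each went onto 5 mm sterile paper discs, which were dried 30 min at 50 °C. Inoculum was 1.5 × 10⁸ CFU/mL diluted to 3 × 10² CFU/mL, and 50 µL was spread on Mueller-Hinton agar. After 24 h at 37 °C the inhibition-zone diameter was measured. Ciprofloxacin served as positive control.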
# Mus musculus = experiment: Antiinflammatory activity in mouse assessed as inhibition of carrageenan-induced increase in paw volume at 200 mg/kg administered 1 hr prior to carrageenan challenge measured after 3 hrs relative to control; assay type: functional
# Outline: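 Mice were fasted 2 h and placed in groups of five. Controls received saline i.p. Phenylbutazone was given at 100 mg/kg i.p., curcumin at 200 mg/kg i.p., and derivatives at 200 mg/kg. After 1 h, 0.1 mL of 1% carrageenan in saline was injected subplantar into the right hind paw. Paw volume was followed by plethysmometer for 3 h, and % inhibition was calculated as (Vc − Vt)/Vc × 100.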
# Aspergillus niger [4] = experiment: Antifungal activity against Aspergillus niger MTCC 1108 assessed as zone of inhibition at 80 uM after 48 hrs by disc diffusion method; assay type: functional; outline: as §2
# Staphylococcus aureus [5] = experiment: Antimicrobial activity against Staphylococcus aureus ATCC 11632 assessed as diameter of inhibition zone at 40 uM after 24 hrs by Kirby -Baur disc diffusion method; assay type: functional; outline: as §3
# Curvularia lunata [6] = experiment: Antifungal activity against Curvularia lunata MTCC 581 assessed as zone of inhibition at 40 uM after 48 hrs by disc diffusion method; assay type: functional; details: MTCC 581, 48 h, read-out: IZ; outline: as §2
# Staphylococcus aureus [7] = experiment: Antimicrobial activity against Staphylococcus aureus ATCC 11632 assessed as diameter of inhibition zone at 20 uM after 24 hrs by Kirby -Baur disc diffusion method; assay type: functional; outline: as §3
# Bacillus cereus [8] = experiment: Antimicrobial activity against Bacillus cereus MTCC 7350 assessed as diameter of inhibition zone at 40 uM after 24 hrs by Kirby -Baur disc diffusion method; assay type: functional; details: MTCC 7350, 24 h, read-out: DIZ; outline: as §3
# Salmonella typhi [9] = experiment: Antimicrobial activity against Salmonella typhi ATCC 23564 assessed as diameter of inhibition zone at 20 uM after 24 hrs by Kirby -Baur disc diffusion method; assay type: functional
# Aspergillus flavus [10] = experiment: Antifungal activity against Aspergillus flavus MTCC 1021 after 48 hrs; assay type: functional; details: MTCC 1021, 48 h
# Curvularia lunata [11] = experiment: Antifungal activity against Curvularia lunata MTCC 581 assessed as zone of inhibition at 80 uM after 48 hrs by disc diffusion method; assay type: functional; details: MTCC 581, 48 h, read-out: IZ; outline: as §2
# Curvularia lunata [12] = experiment: Antifungal activity against Curvularia lunata MTCC 581 after 48 hrs; assay type: functional; details: MTCC 581, 48 h
# HepG2 = experiment: Cytotoxicity against human HepG2 cells after 24 hrs by MTT assay; assay type: functional, cell-based
# Outline: (§4)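 The MTT assay seeded 5 × 10⁴ cells per well and grew them 24 h in RPMI 1640 with compound at 2.5–200 µM. Medium without cells was the blank and adriamycin the positive control. MTT was added for 4 h at 37 °C, formazan was solubilised, and absorbance was read at 570 nm. IC50 is the concentration that cuts viability 50% against untreated cells.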
# Pseudomonas aeruginosa [13] = experiment: Antimicrobial activity against Pseudomonas aeruginosa ATCC 15499 assessed as diameter of inhibition zone at 40 uM after 24 hrs by Kirby -Baur disc diffusion method; assay type: functional; details: ATCC 15499, 24 h, read-out: DIZ; outline: as §3
# Escherichia coli [14] = experiment: Antimicrobial activity against Escherichia coli ATCC 35218 after 24 hrs by broth micro serial dilution method; assay type: functional; details: ATCC 35218, 24 h; outline: as §1
# Staphylococcus aureus [15] = experiment: Antimicrobial activity against Staphylococcus aureus ATCC 11632 after 24 hrs by broth micro serial dilution method; assay type: functional; details: ATCC 11632, 24 h; outline: as §1
# Salmonella typhi [16] = experiment: Antimicrobial activity against Salmonella typhi ATCC 23564 assessed as diameter of inhibition zone at 80 uM after 24 hrs by Kirby -Baur disc diffusion method; assay type: functional, Salmonella enterica subsp. enterica serovar Typhi; details: Salmonella enterica, ATCC 23564, 24 h; read-out: DIZ
# HeLa = experiment: Cytotoxicity against human HeLa cells after 24 hrs by MTT assay; assay type: functional, cell-based; outline: as §4
# Pseudomonas aeruginosa [17] = experiment: Antimicrobial activity against Pseudomonas aeruginosa ATCC 15499 after 24 hrs by broth micro serial dilution method; assay type: functional; details: ATCC 15499, 24 h; outline: as §1
# HCT-116 = experiment: Cytotoxicity against human HCT116 cells after 24 hrs by MTT assay; assay type: functional, cell-based; outline: as §4
# Staphylococcus aureus [18] = experiment: Antimicrobial activity against Staphylococcus aureus ATCC 11632 assessed as diameter of inhibition zone at 80 uM after 24 hrs by Kirby -Baur disc diffusion method; assay type: functional; details: ATCC 11632, 24 h, read-out: DIZ; outline: as §3
# Escherichia coli [19] = experiment: Antimicrobial activity against Escherichia coli ATCC 35218 assessed as diameter of inhibition zone at 80 uM after 24 hrs by Kirby -Baur disc diffusion method; assay type: functional; outline: as §3
# Pseudomonas aeruginosa [20] = experiment: Antimicrobial activity against Pseudomonas aeruginosa ATCC 15499 assessed as diameter of inhibition zone at 80 uM after 24 hrs by Kirby -Baur disc diffusion method; assay type: functional; details: ATCC 15499, 24 h, read-out: DIZ; outline: as §3
# Trichoderma viride [21] = experiment: Antifungal activity against Trichoderma viride MTCC 1107 assessed as zone of inhibition at 80 uM after 48 hrs by disc diffusion method; assay type: functional; details: MTCC 1107, 48 h, read-out: IZ; outline: as §2
# QG-56 = experiment: Cytotoxicity against human QG56 cells after 24 hrs by MTT assay; assay type: functional, cell-based; outline: as §4
# Aspergillus flavus [22] = experiment: Antifungal activity against Aspergillus flavus MTCC 1021 assessed as zone of inhibition at 80 uM after 48 hrs by disc diffusion method; assay type: functional; outline: as §2
# Salmonella typhi [23] = experiment: Antimicrobial activity against Salmonella typhi ATCC 23564 assessed as diameter of inhibition zone at 40 uM after 24 hrs by Kirby -Baur disc diffusion method; assay type: functional
# Bacillus cereus [24] = experiment: Antimicrobial activity against Bacillus cereus MTCC 7350 assessed as diameter of inhibition zone at 20 uM after 24 hrs by Kirby -Baur disc diffusion method; assay type: functional; outline: as §3
# Trichoderma viride [25] = experiment: Antifungal activity against Trichoderma viride MTCC 1107 after 48 hrs; assay type: functional; details: MTCC 1107, 48 h
# Trichoderma viride [26] = experiment: Antifungal activity against Trichoderma viride MTCC 1107 assessed as zone of inhibition at 20 uM after 48 hrs by disc diffusion method; assay type: functional; details: MTCC 1107, 48 h, read-out: IZ; outline: as §2
# Salmonella typhi [27] = experiment: Antimicrobial activity against Salmonella typhi ATCC 23564 after 24 hrs by broth micro serial dilution method; assay type: functional, Salmonella enterica subsp. enterica serovar Typhi; details: Salmonella enterica, ATCC 23564, 24 h
# Pseudomonas aeruginosa [28] = experiment: Antimicrobial activity against Pseudomonas aeruginosa ATCC 15499 assessed as diameter of inhibition zone at 20 uM after 24 hrs by Kirby -Baur disc diffusion method; assay type: functional; outline: as §3
# Trichoderma viride [29] = experiment: Antifungal activity against Trichoderma viride MTCC 1107 assessed as zone of inhibition at 40 uM after 48 hrs by disc diffusion method; assay type: functional; details: MTCC 1107, 48 h, read-out: IZ; outline: as §2
# Aspergillus niger [30] = experiment: Antifungal activity against Aspergillus niger MTCC 1108 after 48 hrs; assay type: functional; details: MTCC 1108, 48 h
# Escherichia coli [31] = experiment: Antimicrobial activity against Escherichia coli ATCC 35218 assessed as diameter of inhibition zone at 20 uM after 24 hrs by Kirby -Baur disc diffusion method; assay type: functional; details: ATCC 35218, 24 h, read-out: DIZ; outline: as §3
# Escherichia coli [32] = experiment: Antimicrobial activity against Escherichia coli ATCC 35218 assessed as diameter of inhibition zone at 40 uM after 24 hrs by Kirby -Baur disc diffusion method; assay type: functional; details: ATCC 35218, 24 h, read-out: DIZ; outline: as §3
# [33] = Salmonella enterica subsp. enterica serovar Typhi
# [34] = ATCC 11632, 24 h, read-out: DIZ
# [35] = Salmonella enterica, ATCC 23564, 24 h, read-out: DIZ
compound,measurement,setting,value
COc1cc(/C=C/c2noc(/C=C/c3ccc(O)c(OC)c3)c2/N=N/c2ccc(S(=O)(=O)Nc3nc(C)cc(C)n3)cc2)ccc1O,MIC,Bacillus cereus [1],> 80 µM
same,zone of inhibition at 20 µM,Curvularia lunata [2],9 mm
same,zone of inhibition at 80 µM,Bacillus cereus [3],11 mm
same,inhibition in vivo at 200 mg/kg,Mus musculus,41.9%
same,inhibition zone (IZ),Aspergillus niger [4],inactive
same,diameter of the inhibition zone (DIZ),Staphylococcus aureus [5],inactive
same,zone of inhibition at 40 µM,Curvularia lunata [6],11 mm
same,diameter of the inhibition zone (DIZ),Staphylococcus aureus [7],inactive
same,zone of inhibition at 40 µM,Bacillus cereus [8],9 mm
same,diameter of the inhibition zone (DIZ),Salmonella typhi [9]; [33],inactive
same,MIC,Aspergillus flavus [10],> 80 µM
same,zone of inhibition at 80 µM,Curvularia lunata [11],13 mm
same,MIC,Curvularia lunata [12],80 µM
same,IC50,HepG2,Not Active
same,zone of inhibition at 40 µM,Pseudomonas aeruginosa [13],10 mm
same,MIC,Escherichia coli [14],> 80 µM
same,MIC,Staphylococcus aureus [15],> 80 µM
same,zone of inhibition at 80 µM,Salmonella typhi [16],10 mm
same,IC50,HeLa,Not Active
same,MIC,Pseudomonas aeruginosa [17],80 µM
same,IC50,HCT-116,Not Active
same,zone of inhibition at 80 µM,Staphylococcus aureus [18],12 mm
same,diameter of the inhibition zone (DIZ),Escherichia coli [19],inactive
same,zone of inhibition at 80 µM,Pseudomonas aeruginosa [20],15 mm
same,zone of inhibition at 80 µM,Trichoderma viride [21],13 mm
same,IC50,QG-56,Not Active
same,inhibition zone (IZ),Aspergillus flavus [22],inactive
same,diameter of the inhibition zone (DIZ),Salmonella typhi [23]; [33],inactive
same,diameter of the inhibition zone (DIZ),Bacillus cereus [24],inactive
same,MIC,Trichoderma viride [25],80 µM
same,zone of inhibition at 20 µM,Trichoderma viride [26],9 mm
same,MIC,Salmonella typhi [27],> 80 µM
same,diameter of the inhibition zone (DIZ),Pseudomonas aeruginosa [28],inactive
same,zone of inhibition at 40 µM,Trichoderma viride [29],11 mm
same,MIC,Aspergillus niger [30],> 80 µM
O=C(O)c1cn(C2CC2)c2cc(N3CCNCC3)c(F)cc2c1=O [CIPROFLOXACIN],MIC,Bacillus cereus [1],0.63 µM
same,zone of inhibition at 80 µM,Bacillus cereus [3],37 mm
same,zone of inhibition at 40 µM,Staphylococcus aureus [5]; [34],32 mm
same,zone of inhibition at 20 µM,Staphylococcus aureus [7]; [34],29 mm
same,zone of inhibition at 40 µM,Bacillus cereus [8],34 mm
same,zone of inhibition at 20 µM,Salmonella typhi [9]; [35],37 mm
same,zone of inhibition at 40 µM,Pseudomonas aeruginosa [13],34 mm
same,MIC,Escherichia coli [14],1.25 µM
same,MIC,Staphylococcus aureus [15],1.25 µM
same,zone of inhibition at 80 µM,Salmonella typhi [16],52 mm
same,MIC,Pseudomonas aeruginosa [17],1.25 µM
same,zone of inhibition at 20 µM,Escherichia coli [31],29 mm
same,zone of inhibition at 80 µM,Staphylococcus aureus [18],36 mm
same,zone of inhibition at 80 µM,"Escherichia coli [19]; ATCC 35218, 24 h, read-out: DIZ",36 mm
same,zone of inhibition at 80 µM,Pseudomonas aeruginosa [20],38 mm
same,zone of inhibition at 40 µM,Escherichia coli [32],32 mm
same,zone of inhibition at 40 µM,Salmonella typhi [23]; [35],44 mm
same,zone of inhibition at 20 µM,"Bacillus cereus [24]; MTCC 7350, 24 h, read-out: DIZ",32 mm
same,MIC,Salmonella typhi [27],2.5 µM
same,zone of inhibition at 20 µM,"Pseudomonas aeruginosa [28]; ATCC 15499, 24 h, read-out: DIZ",31 mm
